The target in experiment [1] is Keap1 (Homo sapiens, UniProt Q14145). The experiment in a line: Keap1 degradation in MDA-MB-231 cells. It is filed as cell-based. As to conditions: 24 h, dose-dependent.
Experiment [2] has as its system OVA-induced AR mouse model. The experiment in a line: OVA-induced AR mouse model. The class given is in vivo. As to conditions: OVA-induced AR mice. The method in brief: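 Male C57BL/6 mice, 6 weeks old, sensitised i.p. with OVA/alum (1:1) weekly for 3 weeks. Then challenged i.n. with OVA 2 mg/20 µL daily for 7 days. Test compound given i.n. at 0, 5, 10 or 20 mg/kg in 5% DMSO/45% PEG400/50% PBS, once daily, 6 h before each challenge; dexamethasone 1 mg/kg as reference. Sneezes and nasal rubs counted blinded for 10 min, starting 10 min after challenge; n = 8.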

Peptide text beside a SMILES is read from it. * marks the point of attachment. Cbz = O=C(OCc1ccccc1)*

Chain of Keap1 (Q14145 whole entry): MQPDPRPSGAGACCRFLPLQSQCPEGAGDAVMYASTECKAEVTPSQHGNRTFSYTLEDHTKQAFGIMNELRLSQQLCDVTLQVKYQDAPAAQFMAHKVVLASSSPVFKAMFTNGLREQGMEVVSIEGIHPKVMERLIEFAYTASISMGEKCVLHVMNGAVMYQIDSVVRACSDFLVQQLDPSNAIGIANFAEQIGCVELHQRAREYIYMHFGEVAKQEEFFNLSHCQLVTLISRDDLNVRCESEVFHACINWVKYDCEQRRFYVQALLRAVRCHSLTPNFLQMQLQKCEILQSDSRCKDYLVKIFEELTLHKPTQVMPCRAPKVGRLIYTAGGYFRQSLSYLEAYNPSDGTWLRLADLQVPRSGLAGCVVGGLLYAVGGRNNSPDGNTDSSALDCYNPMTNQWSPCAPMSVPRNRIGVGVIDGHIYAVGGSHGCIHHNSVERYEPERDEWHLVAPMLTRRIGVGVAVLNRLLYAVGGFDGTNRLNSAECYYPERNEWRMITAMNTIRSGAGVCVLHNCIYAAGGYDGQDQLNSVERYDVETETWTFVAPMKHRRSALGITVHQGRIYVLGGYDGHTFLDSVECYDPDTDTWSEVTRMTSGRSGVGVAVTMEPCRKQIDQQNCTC

In the case of `CC(C)C[C@@H](C=O)NC(=O)[C@H](CC(C)C)NC(=O)[C@H](CC(C)C)NC(=O)OCc1ccccc1` [MG132] (Cbz-Leu-Leu-Leu-aldehyde), in experiment [1], the “effect on Keap1 levels” value is “decreasing Keap1 levels”.
Turning to `C[C@@H]1C[C@H]2[C@@H]3CCC4=CC(=O)C=C[C@]4(C)[C@@]3(F)[C@@H](O)C[C@]2(C)[C@@]1(O)C(=O)CO` [DEX, Dexamethasone], the “allergic nasal symptoms (number of nasal rubbing and sneezing every 10 min)” value in experiment [2] (i.n. daily for 7 days, 8 at 5, 10, 20 mg/kg, DEX 1 mg/kg) is “decreased”. In experiment [2] (DEX or high dose of 8), the “CD45+ cells in nasal mucosa (IHC staining)” value is recorded as “reduced” and the “eosinophil infiltration within the nasal mucosa (Giemsa staining)” value is “significantly reduced”.

The record behind these values is publication PMC12399198 (Acta Pharmaceutica Sinica. B, 2025).
